The record followed here is ChEMBL document CHEMBL5385938 (J Med Chem, 2024).

One data set concerns SK-BR-3. Description: Cytotoxicity against human SK-BR-3 cells harboring wildtype PI3Kalpha assessed as reduction in cell viability incubated for 72 hrs by CellTiter-Glo 2.0 luminescent cell viability assay. It counts as functional, cell-based. The note with it: SK-BR-3, 72 h. On the technique in general: ATP-based viability assays read luminescence as a measure of living cells.

In a further data set the test system is T47D. Description: Cytotoxicity against human T47D cells harboring PI3Kalpha H1047R mutant assessed as reduction in cell viability incubated for 72 hrs by CellTiter-Glo 2.0 luminescent cell viability assay. It counts as functional, cell-based.
Data set [1] in a line: Metabolic stability in pooled human hepatocytes assessed as intrinsic clearance. It counts as ADME, Liver, Hepatocyte. The note with it: read-out: CLH.
The species entered for another data set is Homo sapiens. As to the kind of experiment: Selectivity ratio of IC50 for inhibition of recombinant N-terminal 6-His tagged full length human wildtype PI3Kalpha to IC50 for inhibition of recombinant N-terminal 6-His tagged full length human PI3Kalpha H1047R mutant.
For data set [2], the target named is T1, Phosphatidylinositol 4,5-bisphosphate 3-kinase catalytic subunit alpha isoform (Homo sapiens, UniProt P42336, H1047R). As to the kind of experiment: Inhibition of recombinant N-terminal 6-His tagged full length human PI3Kalpha H1047R mutant using PIP2diC8 and PIP2:PS as substrate incubated for 1 hrs in presence of ATP by fluorescence based plate reader analysis.
T1 sequence (P42336 whole entry H1047R, canonical isoform): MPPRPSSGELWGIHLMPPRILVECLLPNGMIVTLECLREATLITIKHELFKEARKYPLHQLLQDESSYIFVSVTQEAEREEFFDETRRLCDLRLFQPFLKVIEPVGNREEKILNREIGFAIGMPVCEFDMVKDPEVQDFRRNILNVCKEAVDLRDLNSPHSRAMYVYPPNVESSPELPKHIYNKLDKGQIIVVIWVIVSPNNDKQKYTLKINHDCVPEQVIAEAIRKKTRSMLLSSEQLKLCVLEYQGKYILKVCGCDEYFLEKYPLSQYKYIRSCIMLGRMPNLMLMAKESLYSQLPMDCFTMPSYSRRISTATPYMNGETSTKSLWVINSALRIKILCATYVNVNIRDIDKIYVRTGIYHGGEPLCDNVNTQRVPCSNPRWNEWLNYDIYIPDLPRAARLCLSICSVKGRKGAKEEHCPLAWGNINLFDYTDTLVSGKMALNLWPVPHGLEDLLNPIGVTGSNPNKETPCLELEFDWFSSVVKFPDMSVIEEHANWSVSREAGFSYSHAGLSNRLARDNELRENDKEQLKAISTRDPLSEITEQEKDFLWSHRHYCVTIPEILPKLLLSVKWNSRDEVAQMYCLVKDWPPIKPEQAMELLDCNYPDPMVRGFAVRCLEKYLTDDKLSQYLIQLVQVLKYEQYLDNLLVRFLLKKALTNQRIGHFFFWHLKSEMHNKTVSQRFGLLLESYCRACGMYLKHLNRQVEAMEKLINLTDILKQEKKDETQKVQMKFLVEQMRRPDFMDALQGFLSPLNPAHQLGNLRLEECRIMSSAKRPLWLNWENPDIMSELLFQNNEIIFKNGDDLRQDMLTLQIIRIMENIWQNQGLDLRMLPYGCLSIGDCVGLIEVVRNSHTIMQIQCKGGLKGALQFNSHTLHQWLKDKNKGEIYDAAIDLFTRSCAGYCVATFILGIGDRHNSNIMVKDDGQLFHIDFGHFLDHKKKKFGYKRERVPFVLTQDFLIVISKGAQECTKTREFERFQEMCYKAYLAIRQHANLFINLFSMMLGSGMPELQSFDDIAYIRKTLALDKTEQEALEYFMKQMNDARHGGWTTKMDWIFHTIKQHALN

A short description of data set [3]: Selectivity ratio of IC50 for cytotoxicity against human SK-BR-3 cells harboring wild type PI3Kalpha to IC50 for cytotoxicity against human T47D cells harboring PI3Kalpha H1047R mutant. The data set is classed as functional.
Data set [4] deals with T1, Phosphatidylinositol 4,5-bisphosphate 3-kinase catalytic subunit alpha isoform. Description: Inhibition of PI3Kalpha H1047R mutant (unknown origin) using PI(4,5)P2:PS as substrate incubated in presence of ATP by ADP-Glo assay. (In ADP-Glo the light output rises with the ADP produced.)
Data set [5] in a line: Oral bioavailability in Sprague-Dawley rat at 100 mg/kg measured upto 24 hrs. It counts as ADME, organism-based. The note with it: in vivo.
The nature of data set [6]: Volume of distribution at steady state in Sprague-Dawley rat at 100 mg/kg, po or 3 mg/kg, iv measured upto 24 hrs. The data set is classed as ADME, organism-based. The note with it: in vivo.
A short description of data set [7]: Volume of distribution at steady state in CD-1 mouse at 100 mg/kg, po or 3 mg/kg, iv measured upto 24 hrs. The data set is classed as ADME, organism-based. Particulars: in vivo.
Data set [8] is described as follows: Oral bioavailability in Beagle dog at 10 mg/kg measured upto 24 hrs. The note with it: in vivo. It counts as ADME, organism-based, Canis lupus familiaris.
The nature of data set [9]: Half-life in Sprague-Dawley rat at 3 mg/kg, iv measured upto 24 hrs. It counts as ADME, organism-based. Particulars: in vivo.
The nature of data set [10]: In vivo inhibition of AKT phosphorylation in NOD.CB17-Prkdcscid/NCrCr mouse xenografted with ER-/HER+ human HCC1954 cells harboring PI3Kalpha H1047R mutant at 120 mg/kg, ip administered as single dose and measured after 8 hrs by immunoblotting analysis relative to control. It counts as functional. The gist of the method:
(§1)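 HCC1954 tumor-bearing mice received a single IP dose of 60 or 120 mg/kg. Tumor pAKT modulation was measured at 1 h and 8 h post dose, relative to control.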
(In general: A xenograft is tissue or cells of one species grown in another, often human tumour cells in immunodeficient mice.)

Data set [11] in a line: Drug uptake in NOD.CB17-Prkdcscid/NCrCr mouse xenografted with ER-/HER+ human HCC1954 cells harboring PI3Kalpha H1047R mutant at 60 to 120 mg/kg, ip administered as single dose and measured upto 8 hrs. The data set is classed as ADME, organism-based. The note with it: in vivo, dose 60-120 mg/kg.
Data set [12] in a line: Oral bioavailability in CD-1 mouse at 100 mg/kg measured upto 24 hrs. It counts as ADME, organism-based. The note with it: in vivo.
Data set [13] can be described thus: Half-life in CD-1 mouse at 3 mg/kg, iv measured upto 24 hrs. It counts as ADME, organism-based. The note with it: in vivo.
The subject of a further data set is Mus musculus. As to the kind of experiment: In vivo inhibition of AKT phosphorylation in NOD.CB17-Prkdcscid/NCrCr mouse xenografted with ER-/HER+ human HCC1954 cells harboring PI3Kalpha H1047R mutant at 100 to 300 mg/kg, po measured upto 8 hrs by immunoblotting analysis. The data set is classed as functional, organism-based. The note with it: dose 100-300 mg/kg.

In data set [14] the test system is HCC1954. As to the kind of experiment: Antitumor activity against ER-/HER2+ human HCC1954 cells harboring endogenous PI3Kalpha H1047R mutant xenografted in NOD.CB17-Prkdcscid/NCrCr mouse assessed as tumor growth inhibition at 100 mg/kg, ip administered once a day for 14 days relative to control. The data set is classed as functional. Particulars: HCC1954, 336 h, time 14 day, read-out: TGI. The gist of the method:
(§2)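 HCC1954 xenograft mice (ER-/HER2+ breast line, endogenous PI3Kα H1047R) were dosed IP for 14 days, at 100 mg/kg qd or 80 mg/kg b.i.d. Read-out was tumor growth inhibition or regression (%).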

The nature of data set [15]: In vivo inhibition of AKT phosphorylation in NOD.CB17-Prkdcscid/NCrCr mouse xenografted with ER-/HER+ human HCC1954 cells harboring PI3Kalpha H1047R mutant at 60 mg/kg, ip administered as single dose and measured after 8 hrs by immunoblotting analysis relative to control. It counts as functional. The gist of the method: as §1
In data set [16] the test system is HCC1954. As to the kind of experiment: Antitumor activity against ER-/HER2+ human HCC1954 cells harboring endogenous PI3Kalpha H1047R mutant xenografted in NOD.CB17-Prkdcscid/NCrCr mouse assessed as tumor regression at 80 mg/kg, ip administered twice daily for 14 days relative to control. The data set is classed as functional. Particulars: time 14 day. An outline of the steps:
as §2

Data set [17] in a line: Half-life in Beagle dog at 2 mg/kg, iv measured upto 24 hrs. The data set is classed as ADME, organism-based, Canis lupus familiaris. The note with it: in vivo.
Data set [18] can be described thus: Volume of distribution at steady state in Beagle dog at 10 mg/kg, po or 2 mg/kg, iv measured upto 24 hrs. The data set is classed as ADME, organism-based, Canis lupus familiaris. Particulars: in vivo.
Data set [19] addresses T1, Phosphatidylinositol 4,5-bisphosphate 3-kinase catalytic subunit alpha isoform.

The source made the active and inactive calls. The calls are words filed in the database; no cut-off is given here.

As usually defined, the IC50 is the point on the concentration scale where inhibition reaches its midpoint. Take `Cc1cc([C@@H](C)Nc2ccccc2C(=O)O)c2nc(C3CCC(F)(F)CC3)c(C#N)c(=O)n2c1`: the IC50 in the data set on SK-BR-3 is greater than 10000 nM; in the data set with T47D it was 246 nM. Besides, the CLint scaled in data set [1] was 12 mL/min/kg.

Regarding `Cc1cc([C@@H](C)Nc2cscc2C(=O)O)c2nc(N3CCC(F)(F)CC3)c(C#N)c(=O)n2c1`, the IC50 in the data set with T47D was determined as 183 nM.

Regarding `Cc1cc([C@@H](C)Nc2ccccc2C(=O)O)c2oc(N3CCCCC3)cc(=O)c2c1`, the Ratio IC50 in the data set filed under Homo sapiens stood at 13.5. Further, the IC50 in data set [2] is less than 500 nM.

Take `Cc1cc([C@@H](C)Nc2ccccc2C(=O)O)c2nc(N3CCCCC3)c(C)c(=O)n2c1`: the IC50 in the data set with SK-BR-3 is greater than 10000 nM; in the data set on T47D, 120 nM. The “Ratio IC50” value in data set [3] is recorded as 83. Further, the CLint scaled in [1] was 340 mL/min/kg.

Take `Cc1cc([C@@H](C)Nc2ccccc2C(=O)O)c2nc(N3CCCCC3)c(C#N)c(=O)n2c1`: the IC50 stood at 9940 nM with SK-BR-3 and 86 nM with T47D. In addition, the CLint scaled in data set [1] was determined as 79 mL/min/kg.

`Cc1cc([C@@H](C)Nc2ccccc2C(=O)O)c2nc(N3CC4CC(C3)C4(F)F)c(C#N)c(=O)n2c1`: the IC50 with SK-BR-3 is greater than 10000 nM; with T47D, 71 nM. For the same molecule, the CLint scaled in data set [1] was 39 mL/min/kg.

In the case of `Cc1cc([C@@H](C)Nc2ccc(Cl)nc2C(=O)O)c2nc(N3CCC(F)(F)CC3)c(C#N)c(=O)n2c1`, the IC50 with T47D was found to be 304 nM.

As for `Cc1cc([C@@H](C)Nc2ccccc2C(=O)O)c2nc(N3CCCC3)c(C#N)c(=O)n2c1`, the IC50 with SK-BR-3 was greater than 10000 nM; with T47D, 135 nM. Further, the CLint scaled in data set [1] is 78 mL/min/kg.

For `Cc1cc([C@@H](C)Nc2ccccc2C(=O)O)c2nc(N3CCCCC3)cc(=O)n2c1`, the IC50 in [4] was 411 nM; in the data set with SK-BR-3 it was greater than 10000 nM; in the data set on T47D, 1110 nM. Besides, the “Ratio IC50” value in [3] came to 9. The CLint scaled in [1] stood at 181 mL/min/kg.

For the molecule `Cc1cc([C@@H](C)Nc2ccccc2C(=O)O)c2nc(N3CCC(C)(C)CC3)c(C#N)c(=O)n2c1`, the figures for the IC50 in the data set with SK-BR-3 and in the data set with T47D were greater than 10000 nM and 151 nM, respectively. Also, the CLint scaled in [1] was determined as 76 mL/min/kg.

With `Cc1cc(C(C)Nc2ccccc2C(=O)O)c2nc(N3CCC(C)(C)CC3)n(C)c(=O)c2c1` (centres undefined), the IC50 with SK-BR-3 was greater than 10000 nM; in the data set with T47D it was 6240 nM. In [3], the “Ratio IC50” value is reported as 2.

For the molecule `Cc1cc([C@@H](C)Nc2ccccc2C(=O)O)c2nc(N3CC4(C3)CC(F)(F)C4)c(C#N)c(=O)n2c1`, the IC50 in the data set on SK-BR-3 and in the data set with T47D was greater than 10000 nM in each case. Also, in data set [1], the CLint scaled turned out to be 118 mL/min/kg.

Turning to `Cc1cc([C@@H](C)Nc2cccc(F)c2C(=O)O)c2nc(N3CCC(F)(F)CC3)c(C#N)c(=O)n2c1`, the IC50 in the data set with T47D was found to be 566 nM.

Take `Cc1cc([C@@H](C)Nc2ccccc2C(=O)O)c2nc(N3CC(F)(F)C3)c(C#N)c(=O)n2c1`: the results for the IC50 with SK-BR-3 and with T47D were greater than 10000 nM and 56 nM, respectively. Besides, the CLint scaled in data set [1] is 24 mL/min/kg.

With `Cc1cc([C@@H](C)Nc2ccc(Cl)cc2C(=O)O)c2nc(N3CCC(F)(F)CC3)c(C#N)c(=O)n2c1`, the IC50 in the data set with T47D was 627 nM.

In the case of `Cc1cc([C@@H](C)Nc2ccccc2C(=O)O)c2oc(N3CCC(C)(C)CC3)c(C)c(=O)c2c1`, the IC50 turned out to be 9080 nM with SK-BR-3 and 160 nM in the data set on T47D. The “Ratio IC50” value in [3] is listed as 57.

On to `Cc1cc([C@@H](C)Nc2nccnc2C(=O)O)c2nc(N3CCC(F)(F)CC3)c(C#N)c(=O)n2c1`, for which the IC50 in the data set with T47D was determined as 3720 nM.

For `Cc1cc([C@@H](C)Nc2ccccc2C(=O)O)c2nc(N3CCC(F)(F)CC3)c(C#N)c(=O)n2c1`, the values for the F in data set [5], in data set [8] and in [12] were 57%, 7% and 48%, respectively. Besides, the values for the IC50 (in data set [4]; with SK-BR-3; in the data set on T47D) were 73 nM, 8970 nM and 48 nM, respectively. In addition, the Vdss in data set [6] turned out to be 4.8 L/kg; in data set [7] it was 13.6 L/kg; in data set [18] it was 1.5 L/kg. For the same molecule, the t1/2 in data set [9] was found to be 3.5 h; in data set [13], 2 h; in [17], 0.7 h. In data set [10], the inhibition in vivo at 120 mg/kg was 81%. For the same molecule, the Drug uptake entry in [11] is “Active”. Also, in the data set on Mus musculus, the inhibition entry was “inactive”. Also, in the data set with HCC1954 [14], the inhibition in vivo at 100 mg/kg was found to be 88%. This molecule came in with an inhibition in vivo at 60 mg/kg in data set [15] of 42%. Further, the Activity with HCC1954 [16] was -34%. Also, the CLint scaled in [1] amounted to 29 mL/min/kg.

For `Cc1cc([C@@H](C)Nc2ccccc2C(=O)O)c2nc(N3CCS(=O)(=O)CC3)c(C#N)c(=O)n2c1`, the IC50 in the data set on SK-BR-3 and in the data set on T47D was greater than 10000 nM in each case. The CLint scaled in [1] worked out at 5 mL/min/kg.

For `Cc1cc([C@@H](C)Nc2ccccc2C(=O)O)c2nc(N3CCCCC3)c(F)c(=O)n2c1`, the CLint scaled in [1] worked out at 862 mL/min/kg.

Consider `Cc1cc(C(C)Nc2ccccc2C(=O)O)c2nc(N3CCCCC3)ncc2c1` (centres undefined), for which the IC50 with SK-BR-3 and in the data set with T47D was greater than 10000 nM throughout.

In the case of `Cc1ccccc1C1NC(=O)c2cc(NC3COC3)cc(NC(=O)c3csc4ccccc34)c21` (centres undefined), in [19], the IC50 is no more than 100 nM.
